This passage reports Ki, Activity and IC50 results from ChEMBL document CHEMBL5032538, “Studies on the Importance of the 7α-, and 12α- hydroxyl groups of N-Aryl-3α,7α,12α-trihydroxy-5β-cholan-24-amides on their Antigermination Activity Against a Hypervirulent Strain of Clostridioides (Clostridium) difficile” (Bioorg Med Chem, 2021).

Common to all, as to assay type: functional
In assay [1] the target is Clostridioides difficile. In words: Inhibition of Taurocholate-induced spore germination in Clostridioides difficile 630 in presence of glycine measured every minute for 90 mins.
In assay [2] the test system is Clostridioides difficile. Briefly: Inhibition of Taurocholate-induced spore germination in Clostridioides difficile R20291 assessed as remaining germination activity at 125 uM in the presence of glycine measured every minute for 2 hrs relative to control. Put shortly:
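Spores purified on a HistoDenz gradient, heat-activated at 68°C for 30 min, washed, then diluted to OD580 1.0 in 100 mM sodium phosphate pH 6.0 with 5 mg/ml sodium bicarbonate. Compound at 125 μM final, in triplicate, with 6 mM taurocholate and 12 mM glycine. OD580 read every minute for 2 h and normalized to time zero. Percent germination given with standard deviation.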

Assay [3] deals with Clostridioides difficile. In words: Inhibition of Taurocholate-induced spore germination in Clostridioides difficile R20291 in the presence of glycine measured every minute for 2 hrs. Put shortly: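 HistoDenz-purified spores were heat-activated at 68°C for 30 min and set to OD580 1.0 in 100 mM sodium phosphate pH 6.0 with 5 mg/ml bicarbonate. They were incubated with varied analog concentrations plus 6 mM taurocholate and 12 mM glycine. OD580 was read each minute for 2 h and normalized to t0. IC50 came from extent of germination plotted against log concentration.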

The target of assay [4] is Clostridioides difficile. Briefly: Inhibition of Taurocholate-induced spore germination in Clostridioides difficile UK1 at […] by spectrophotometric method.

As usually defined, the Ki is a measure of affinity in units of concentration, obtained from inhibition or displacement. On to `C[C@H](CCC(=O)Nc1cccc(S(=O)(=O)O)c1)[C@H]1CC[C@H]2[C@@H]3[C@H](O)C[C@@H]4C[C@H](O)CC[C@]4(C)[C@H]3C[C@H](O)[C@]12C`, for which the Ki in assay [1] was 50 µM.

Usually IC50 stands for the concentration that gives 50% inhibition. Consider `C[C@H](CCC(=O)Nc1ccccc1)[C@H]1CC[C@H]2[C@@H]3CC[C@@H]4C[C@H](O)CC[C@]4(C)[C@H]3C[C@H](O)[C@]12C`, for which the Activity in assay [2] is listed as 3%. Besides, in assay [3], the half-maximal inhibitory concentration (IC50) was 1.3 µM.

As to `C[C@H](CCC(=O)Nc1cccc(F)c1)[C@H]1CC[C@H]2[C@@H]3[C@@H](O)C[C@@H]4C[C@H](O)CC[C@]4(C)[C@H]3CC[C@]12C`, in assay [2], the Activity is 100%.

For `COc1ccccc1NC(=O)CC[C@@H](C)[C@H]1CC[C@H]2[C@@H]3[C@H](O)C[C@@H]4C[C@H](O)CC[C@]4(C)[C@H]3CC[C@]12C`, in assay [2], the Activity was found to be 31%. Also, the IC50 in assay [3] worked out at 6 µM.

Consider `Cc1ccc(F)cc1NC(=O)CC[C@@H](C)[C@H]1CC[C@H]2[C@@H]3CC[C@@H]4C[C@H](O)CC[C@]4(C)[C@H]3CC[C@]12C`, for which the Activity in assay [2] amounted to 100%.

As for `C[C@H](CCC(=O)Nc1ccccc1)[C@H]1CC[C@H]2[C@@H]3[C@@H](O)C[C@@H]4C[C@H](O)CC[C@]4(C)[C@H]3CC[C@]12C`, in assay [2], the Activity came out at 57%.

As to `Cc1ccc(F)cc1NC(=O)CC[C@@H](C)[C@H]1CC[C@H]2[C@@H]3CC[C@@H]4C[C@H](O)CC[C@]4(C)[C@H]3C[C@H](O)[C@]12C`, the Activity in assay [2] is given as 65%.

Regarding `C[C@H](CCC(=O)Nc1ccccc1)[C@H]1CC[C@H]2[C@@H]3[C@H](O)C[C@@H]4C[C@H](O)CC[C@]4(C)[C@H]3CC[C@]12C`, in assay [2], the Activity was 14%. In addition, the IC50 in assay [3] was determined as 4 µM.

`COc1ccccc1NC(=O)CC[C@@H](C)[C@H]1CC[C@H]2[C@@H]3[C@@H](O)C[C@@H]4C[C@H](O)CC[C@]4(C)[C@H]3CC[C@]12C`: in assay [2], the Activity worked out at 100%.

On to `C[C@H](CCC(=O)Nc1cccc(F)c1)[C@H]1CC[C@H]2[C@@H]3CC[C@@H]4C[C@H](O)CC[C@]4(C)[C@H]3CC[C@]12C`, for which, in assay [2], the Activity came out at 100%.

For `C[C@H](CCC(=O)Nc1cccc(F)c1)[C@H]1CC[C@H]2[C@@H]3CC[C@@H]4C[C@H](O)CC[C@]4(C)[C@H]3C[C@H](O)[C@]12C`, the Activity in assay [2] is 59%.

In the case of `Cc1ccc(F)cc1NC(=O)CC[C@@H](C)[C@H]1CC[C@H]2[C@@H]3[C@H](O)C[C@@H]4C[C@H](O)CC[C@]4(C)[C@H]3CC[C@]12C`, in assay [2], the Activity is on record as 66%.

In the case of `COc1ccccc1NC(=O)CC[C@@H](C)[C@H]1CC[C@H]2[C@@H]3CC[C@@H]4C[C@H](O)CC[C@]4(C)[C@H]3CC[C@]12C`, in assay [2], the Activity came out at 100%.

On to `C[C@H](CCC(=O)Nc1ccccc1)[C@H]1CC[C@H]2[C@@H]3CC[C@@H]4C[C@H](O)CC[C@]4(C)[C@H]3CC[C@]12C`, for which the Activity in assay [2] turned out to be 100%.

In the case of `C[C@H](CCC(=O)Nc1cccc(F)c1)[C@H]1CC[C@H]2[C@@H]3[C@H](O)C[C@@H]4C[C@H](O)CC[C@]4(C)[C@H]3CC[C@]12C`, in assay [2], the Activity was 100%.

Regarding `COc1ccccc1NC(=O)CC[C@@H](C)[C@H]1CC[C@H]2[C@@H]3CC[C@@H]4C[C@H](O)CC[C@]4(C)[C@H]3C[C@H](O)[C@]12C`, the Activity in assay [2] turned out to be 0.4%. Also, the half-maximal inhibitory concentration (IC50) in assay [3] is 2.4 µM.

As to `Cc1ccc(F)cc1NC(=O)CC[C@@H](C)[C@H]1CC[C@H]2[C@@H]3[C@@H](O)C[C@@H]4C[C@H](O)CC[C@]4(C)[C@H]3CC[C@]12C`, the Activity in assay [2] is reported as 100%.

As to `C[C@H](CCC(=O)O)[C@H]1CC[C@H]2[C@@H]3[C@H](O)C[C@@H]4C[C@H](O)CC[C@]4(C)[C@H]3CC[C@]12C` [CHENODIOL], the inhibition constant Ki in assay [4] is 378 µM.

Regarding `C[C@H](CCC(=O)O)[C@H]1CC[C@H]2[C@@H]3CC[C@@H]4C[C@H](O)CC[C@]4(C)[C@H]3CC[C@]12C` [LITHOCHOLIC ACID], the Ki in assay [4] turned out to be 104 µM.

Molecule `C[C@H](CCC(=O)O)[C@H]1CC[C@H]2[C@@H]3[C@@H](O)C[C@@H]4C[C@H](O)CC[C@]4(C)[C@H]3CC[C@]12C` [URSODIOL] came in with an inhibition constant Ki in assay [4] of 213 µM.
